EP2 mod: modulates human prostaglandin E2 receptor EP2 signaling; EP2-expressing cells, cAMP HTRF FRET, PGE2 co-stimulation; induction, % at 25 µM; 260,000 compounds, 0.83% hits;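 active = compounds whose cAMP rise, as percent of the full-agonist control response, exceeds 60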;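 note: rat C6 glioma line stably carrying human EP2 under a CMV promoter; the protocol text gives 20 µM as final concentration; 100% = response of wells given 1 µM PGE2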
Target sequence (P43116 whole entry, looked up): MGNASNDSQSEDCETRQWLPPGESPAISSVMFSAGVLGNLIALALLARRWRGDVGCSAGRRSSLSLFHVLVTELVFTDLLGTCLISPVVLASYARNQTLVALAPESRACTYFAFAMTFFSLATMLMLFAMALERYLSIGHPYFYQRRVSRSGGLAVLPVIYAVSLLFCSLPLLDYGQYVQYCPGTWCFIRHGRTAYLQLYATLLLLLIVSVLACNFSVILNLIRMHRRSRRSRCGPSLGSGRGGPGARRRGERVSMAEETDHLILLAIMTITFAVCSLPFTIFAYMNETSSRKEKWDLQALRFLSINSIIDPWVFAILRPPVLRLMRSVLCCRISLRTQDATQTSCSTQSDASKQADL
TbHK1 inh: T. brucei hexokinase 1 inhibition | inhibition, % at 10 µM | recombinant TbHK1, G6PDH-coupled NADH A340 | 220,000 compounds, 0.11% hits | AID 1430;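 active = inhibition of 50% or more in the single-dose primary screen; inactive = inhibition below 50%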
EP2 antag: inhibitors of human EP2 prostaglandin E2 receptor. P43116. 260,000 compounds, 0.52% hits. C6 glioma cells expressing human EP2, cAMP TR-FRET; cells stimulated with saturating PGE2. AID 1422. inhibition, % at 25 µM;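 active = percent inhibition above 40 after rounding to a whole number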;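 note: rat C6 glioma host cells with rolipram phosphodiesterase inhibitor present; the protocol text gives 20 µM as final concentration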
MT stabilizer: microtubule stabilizers in HeLa cells; HeLa tubulin immunostaining HCS, 24 h; share of cells brighter than vehicle mean+2SD; % tubulin-high responders, % at 10 µM; 200,000 compounds, 0.83% hits;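 active = plate Z-score above 3 for both tubulin-high and condensed-nucleus cell shares, with cell loss under 80%, at 10 µM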;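 note: anti alpha tubulin signal scored within the nucleus-defined area of each cell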
HMGR II inh: E. faecalis class II HMG-CoA reductase inhibition. purified E. faecalis HMGR, NADPH absorbance 340 nm kinetic. inhibition, % at 10 µM. 190,000 compounds, 0.41% hits. AID 1066;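 active = inhibition above a set limit, the median over all tested compounds plus 3 SD, cut at about 9.5% in these data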;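 note: enzyme runs in reverse so mevalonate oxidation gives rising NADPH absorbance; 0% = complete reaction with DMSO and 100% = background rate lacking mevalonate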
b-catenin transl: beta-catenin nuclear translocation modulation; nuclear translocation activity, % at 5 µM; 190,000 compounds, 0.3% hits; HeLa beta-catenin nuclear translocation, immunofluorescence imaging;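 active = nuclear translocation activity above 50% at 5 µM, with a well cell count of 50 or more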;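 note: per-cell ratio of nuclear to cytoplasmic median beta-catenin stain intensity; plate controls were DMSO negative control for no effect and GSK-3 inhibitor IX positive control for full effect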
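System: HeLa cells, endogenous beta-catenin; compound dosing: 5 µM primary single dose, 0.1% DMSO, 0.02–20 µM confirmation series; incubation: 24 h compound exposure at 37°C, 5% CO2; signal: beta-catenin immunofluorescence imaging with DAPI; evaluation: % activation, nuclear-to-cytoplasmic median beta-catenin signal ratio per cell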
The depositor's hits bear a star; . = no result given. A selection: hits, their analogues and other compounds. The true share with any hit is near 2.4%.

SMILES	EP2 mod	TbHK1 inh	EP2 antag	MT stabilizer	HMGR II inh	b-catenin transl
CCN(CC)c1ccc(NC(=O)c2cccc(OC)c2)c(C)c1	14	3	15	53*	-2	.
CN(C)c1ccc(-c2nn3c(-c4ccc(Cl)cc4Cl)nnc3s2)cc1	11	-8	.	30*	-2	53*
COc1ccc(N=C2S/C(=C\c3ccc(OCC(=O)O)cc3)C(=O)N2CCc2c[nH]c3ccccc23)cc1	22	-5	-1	2	10*	1
O=C(NCC1CC1)c1ccc(Nc2nc3ccc(Br)cc3[nH]2)cc1	-44	-4	74*	2	-1	-2
O=C1c2ccsc2SCCN1Cc1cccc(Cl)c1	61*	-4	10	2	-2	.
COC(=O)[C@H]1CCc2ccccc2N1C(=O)c1cccs1	10	.	.	.	.	.
O=C(CNc1ccccc1)N/N=C/c1c[nH]c2ccccc12	-9	-7	9	16*	-1	19
CCOC(=O)c1ccc(NC(=O)CSc2nc3cc4c(cc3cc2C#N)OCCO4)cc1	83*	.	15	.	.	.
C/C(Cl)=C\CSc1nc2c(c(=O)[nH]c(=O)n2C)n1Cc1cccc(C)c1	86*	.	14	.	.	.
COc1ccc(Cl)cc1NC(=O)C1=C(C)NC(=S)NC1c1cccc(OC)c1OC (stereo not given)	-2	.	12	.	.	.
Clc1ccc(-n2nnnc2-c2ccccc2)cc1	31	2	2	3	-5	0
O=C(c1ccc2nc[nH]c2c1)N1CCc2ccccc2C1	-1	-1	6	3	-2	-3
Cc1cccc(N=C2NC(=O)/C(=C/c3cccn3C)S2)c1	-8	-14	8	.	.	-3
CCCC(=O)NNc1nc2c(c(=O)n1C1CCOC(C)(C)C1)C1(CCCCC1)Cc1ccccc1-2 (stereo not given)	45	.	10	.	.	.
COc1cccc(C2c3[nH]c4ccccc4c3CCN2Cc2cnc(C)s2)c1OC (stereo not given)	32	-9	2	4	-1	-2
O=C(Nc1nc(-c2ccccc2)cs1)C1CCCO1 (stereo not given)	-36	1	3	1	0	.
Cc1ccc(N2CCCn3c2cc(C)c(C#N)c3=O)cc1C	-66	-66	10	2	9.8*	-1
Cc1ccc(C(=O)CSc2nnc(-c3cccnc3)n2N)cc1	11	-3	8	30*	0	9
Oc1cccc2ccc(SSc3ccc4cccc(O)c4n3)nc12	-63	.	106*	.	.	.
CC(C)c1ccc(S(=O)(=O)/N=C2/C=C(Sc3ncn[nH]3)C(=O)c3ccccc32)cc1	-27	4	122*	4	3	0
C=CCn1cc(-c2ccc(Cl)cc2)cc(C#N)c1=O	-10	-14	5	1	2	.
Cc1cccc2cc3c(N)c(C(=O)N4CCc5ccccc54)sc3nc12	19	-13	10	12*	-3	12
CN(C(=O)c1cc2nc(-c3ccco3)cc(C(F)(F)F)n2n1)C12CC3CC(CC(C3)C1)C2	60	.	15	.	.	.
Cc1ccc(C(=O)c2cc([N+](=O)[O-])ccc2N2CCCCC2)cc1	37	14	11	9	3	72*
Cc1cccc(-c2n[nH]c(=S)o2)c1	36	.	41*	.	.	.
SMILES	EP2 mod	TbHK1 inh	EP2 antag	MT stabilizer	HMGR II inh	b-catenin transl
CN(C)c1cccc(C(=O)N2CCC(n3nnc4cccnc43)CC2)c1	-12	.	4	.	.	.
O=C(NC(c1ccccc1)c1cccnc1)c1cc2c([nH]c1=O)CCCCC2 (stereo not given)	-64	.	16	.	.	.
CC(=O)N1c2ccccc2N(Cc2ccc(C)cc2C)C(=O)C1(C)C	12	-4	10	19*	2	.
CCSc1nc(-c2cccs2)nc2ccccc12	64*	0	5	3	7	0
NNc1nc2c(Cl)ccc(Cl)c2s1	-47	22	11	2	19*	1
CCCn1c(C)cc(C(=O)COc2ccc(C)nc2[N+](=O)[O-])c1C	16	-9	5	4	-9	-1
CN(C)c1ccc(NC(=O)CSc2nnnn2-c2ccc(F)cc2)cc1	-5	.	6	.	.	.
COc1ccc(C)cc1N(C(=O)Cc1cccs1)C(C(=O)NC1CCCC1)c1ccc(C)o1 (stereo not given)	75*	.	11	.	.	.
CC(=O)Nc1ccc(C(=O)CSc2nnc3c(C)cc4c(C)ccc(C)c4n23)cc1	-46	.	14	.	.	.
N#Cc1c(-c2ccccc2)c(-c2ccccc2)nn(CC(=O)NNC(=O)Nc2ccc(Cl)c(Cl)c2)c1=O	9	5	7	21*	4	20
CC1(C)CC(O)CC(C)(CN=Cc2c(O)n(-c3ccc(Br)cc3)c(=O)[nH]c2=O)C1 (stereo not given)	-29	.	15	.	.	.
CN(C)c1ccc(/C=C2\CCC/C(=C\c3ccccc3)C2=O)cc1	6	-5	5	9.3*	-5	4
O=C(COC(=O)c1ccccn1)Nc1ccc(F)cc1F	-15	.	5	.	.	.
Cn1cc(/C(Cc2ccccc2)=N\O)c2ccccc21	64*	6	5	2	0	4
Cc1ccc(S(=O)(=O)N(CC(=O)N=Nc2c(O)[nH]c3ccccc23)c2cccc(C)c2)cc1	-23	0	3	19*	3	64*
O=C=Nc1ccc(Cc2ccc(N=C=O)cc2)cc1 (tested in a mixture with another compound)	10	.	45*	.	.	.
CCOC(=O)N1CCN(c2cc(NCCO)c([N+](=O)[O-])c3nonc23)CC1	17	-10	5	3	13*	-4
COc1cccc(C(C(=O)NC2CCCC2)N(C(=O)c2csnn2)C2CCCCC2)c1 (stereo not given)	3	.	3	.	.	.
C[N+]1([C@H](CO)Cc2c[nH]c3ccccc23)Cc2ccccc2C1	19	.	50*	.	.	.
COc1cc(C2CC(=O)N(c3ccc(C)cc3)C(=O)C2)cc(OC)c1OC	4	-8	3	.	.	75*
COCc1nnc(NC(=O)C2CCCCC2)s1	0	.	9	.	.	.
CN1C(=O)SC(Nc2ccc(C(=O)O)cc2)C1=O (stereo not given)	-14	.	10	.	.	.
C/C(=N\N)c1c(-c2ccccc2)c2cc(C)ccc2[nH]c1=O	14	-10	11	.	.	1
CC(=NCCc1c(C)[nH]c2ccc(C)cc12)C1=C(O)CC(c2ccccc2)CC1=O (stereo not given)	-90	30	8	16*	-3	10
CCC(c1nnnn1C1CCCC1)N(CCN1CCOCC1)Cc1cc2cc(C)ccc2[nH]c1=O (stereo not given)	-2	.	5	.	.	.
SMILES	EP2 mod	TbHK1 inh	EP2 antag	MT stabilizer	HMGR II inh	b-catenin transl
COc1ccc(/C(O)=C2/C(=O)C(=O)N(CCN3CCOCC3)C2c2cc(OC)ccc2OC)c(C)c1 (stereo not given)	-8	.	9	.	.	.
COc1ccc2nc(CN3CCC(O)(c4ccc(F)cc4)CC3)ccc2c1	-96	.	8	.	.	.
Oc1cccc(C2c3[nH]c4ccccc4c3CCN2Cc2ccoc2)c1 (stereo not given)	27	-4	6	1	-1	0
COc1cc(/C=N/NC(=O)c2cc(-c3ccccc3)sc2N)cc(OC)c1OC	-40	-35	10	.	.	1
O=C(Nc1cc2nn(-c3ccccc3)nc2cc1Cl)c1ccc2c(c1)OCO2	-6	.	10	.	.	.
Cc1ccc(C2(O)CCN(Cc3ccc(Oc4ncccn4)cc3)CC2)cc1	-20	.	6	.	.	.
C[n+]1cccc(C2C(C#N)=C(N)Oc3c2ccc2ccccc32)c1 (stereo not given)	-16	-8	7	.	.	4
O=C(Cc1csc(-c2ccccc2)n1)NCc1cccs1	-13	1	4	3	11*	-3

From PubChem
